MEKK3 PB1 HTS – modulators of MEKK3-MEK5 PB1 binding, primary screen, biochemical, wildtype MEKK3, multiplex bead flow cytometry, Alexa488-MEK5; Mitogen-activated protein kinase kinase kinase 3 (Homo sapiens), Q99759; bead-based flow cytometry, Alexa488-MEK5 binding to MEKK3; actives lie on both sides; 0 = blocked by unlabeled MEK5, 100 = vehicle; binding response (% of control), % at 10 µM; 290,000 compounds, 1.4% hits; AID 1529, 2009;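 active = binding response more than 3 SD above or below the average of its plate-row segment, actives on both sides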;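 note: Alexa488 bead fluorescence after subtracting the streptavidin-only scavenger bead signal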
Target sequence (Q99759 whole entry, looked up): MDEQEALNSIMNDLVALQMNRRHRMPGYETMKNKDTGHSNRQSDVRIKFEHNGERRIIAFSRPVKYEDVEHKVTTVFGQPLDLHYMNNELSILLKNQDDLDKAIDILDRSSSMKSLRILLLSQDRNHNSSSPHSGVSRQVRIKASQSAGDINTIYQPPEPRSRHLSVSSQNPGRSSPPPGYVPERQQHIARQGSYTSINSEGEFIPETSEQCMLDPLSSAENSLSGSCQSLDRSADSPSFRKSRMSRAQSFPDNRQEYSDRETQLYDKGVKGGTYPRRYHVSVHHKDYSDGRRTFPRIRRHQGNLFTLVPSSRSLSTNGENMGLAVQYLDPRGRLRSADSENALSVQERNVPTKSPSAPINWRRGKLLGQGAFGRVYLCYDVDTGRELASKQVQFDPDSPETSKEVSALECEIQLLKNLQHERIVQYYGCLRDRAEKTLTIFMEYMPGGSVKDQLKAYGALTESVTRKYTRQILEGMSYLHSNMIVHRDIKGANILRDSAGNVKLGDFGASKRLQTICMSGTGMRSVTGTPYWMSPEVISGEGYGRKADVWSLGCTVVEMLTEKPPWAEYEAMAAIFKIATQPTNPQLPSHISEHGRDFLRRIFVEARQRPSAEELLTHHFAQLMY
IMP-1 inhibitor – IMP-1 metallo-beta-lactamase inhibitors, primary screen, biochemical, epi-absorbance readout, Pseudomonas aeruginosa enzyme. purified IMP-1, nitrocefin hydrolysis, epi-absorbance fluorescence. inhibition, % at 5.6 µM. 290,000 compounds, 0.45% hits. AID 1556, 2009. metallo-beta-lactamase IMP-1 (Pseudomonas aeruginosa);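 active = inhibition above the mean plus 3 SD of all compounds in the same screening run, cut at about 4.5% in these data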
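Assay system: purified IMP-1; Quantity: IMP-1 0.2 nM before substrate addition; Medium: HEPES buffer pH 7.1 with ZnSO4 and Brij 35; Incubation: 15 min enzyme–compound preincubation, then 25 min nitrocefin reaction, 25 °C; Signal: fluorescence quenching readout, ex 480/em 530 nm; Controls: DMSO with and without IMP-1; Repeats: singlicate testing.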
MEKK2 WT-MEK5 – modulators of MEK5 binding to wildtype MEKK2, primary screen, biochemical, multiplex bead flow cytometry, Alexa488-MEK5 | 290,000 compounds, 1.1% hits | Alexa488-MEK5 binding to MEKK2 WT; actives lie on both sides | Mitogen-activated protein kinase kinase kinase 2 (Homo sapiens), Q9Y2U5 | binding response (% of control), % at 10 µM; in the data active = binding response below about 67% or above about 130%
MEKK2 mut-MEK5 – MEK5 binding signal on mutant MEKK2 PB1, primary screen, biochemical, multiplex bead flow cytometry, Alexa488-MEK5. Alexa488-MEK5 binding to MEKK2 mutant. 290,000 compounds, 0.35% hits. percent response, % at 10 µM. AID 1530, 2009; in the data active = percent response above about 24%, passing the limit was not always enough
VIM-2 inhibitor – VIM-2 metallo-beta-lactamase inhibitors, primary screen, biochemical, epi-absorbance readout, Pseudomonas aeruginosa enzyme; purified VIM-2, nitrocefin hydrolysis, epi-absorbance fluorescence; inhibition, % at 5.6 µM; 290,000 compounds, 0.89% hits; AID 1527, 2009;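 active = inhibition above the mean of all tested compounds plus 3 SD, cutoff set per screening run, cut at about 7.5% in these data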;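 note: red hydrolysis product quenches plate fluorescence so inhibitors raise well fluorescence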
MEKK2wt confirm – modulators of MEK5 binding to wildtype MEKK2, confirmation, biochemical, single concentration, multiplex bead flow cytometry | shares compounds with MEKK3 PB1 HTS | Alexa488-MEK5 binding to MEKK2 WT; actives lie on both sides | binding response (% of control), % at 10 µM | 5,900 compounds, 2.4% hits; in the data active = binding response below about 16% or above about 210%; inactive = in between
MEKK2mut-MEK5 – mutant MEKK2 PB1-MEK5 binding signal retest – biochemical, single concentration, multiplex bead flow cytometry, confirmation | shares compounds with MEKK3 PB1 HTS | Alexa488-MEK5 binding to MEKK2 mutant | percent response, % at 10 µM | 5,900 compounds, 2% hits | AID 1893, 2009; in the data active = percent response mostly above about 71%, no sharp cut-off; inactive = mostly below about 38%;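 note: higher means compound restores mutant binding toward wildtype level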
MEKK3-MEK5 inh – MEKK3 wild-type PB1 binding to MEK5, inhibitors, confirmation, biochemical, bead multiplex flow cytometry, single concentration, wildtype; shares compounds with MEKK3 PB1 HTS; Alexa488-MEK5 binding to MEKK3; hits give low values; binding response (% of control), % at 10 µM; 5,900 compounds, 1.8% hits; AID 1894, 2009;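 active = binding response below 72% of control, or above a set upper limit, though filed actives all read lower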;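 note: lower values mean stronger disruption of MEK5 binding to MEKK3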
Each line names hits and unclear results; the compound was inactive in the other large screens (follow-up assays come after a bar, where shown); [ ] = another dose, or the depositor's remark. This is a sample that favours compounds with a hit; in the whole collection about 3.4% have one here.

O=C(COC(=O)COc1ccc(Cl)cc1Cl)Nc1cccnc1Cl	MEKK3 PB1 HTS 137 | MEKK2wt confirm inactive | MEKK2mut-MEK5 inactive | MEKK3-MEK5 inh inactive
COc1cc2cccc(OC)c(=O)c2c(O)c1OC	none
CCc1cc(=O)oc2cc(C)cc(OCC(=O)C(C)(C)C)c12	MEKK3 PB1 HTS 72.0[inhibitor] | MEKK2wt confirm inactive | MEKK2mut-MEK5 inactive | MEKK3-MEK5 inh inactive
CCN(CC)CCN1c2ccccc2Sc2ccccc21	none
Cc1ccc(NC(=O)Nc2nc3ccccc3s2)cc1NC(=O)Nc1nc2ccccc2s1	none
Cc1cc(Cl)ccc1NC(=S)NCc1ccc(F)cc1	none
CCOC(=O)c1c(NC(=O)CN2CCOCC2)sc2c1CC(C)(C)OC2	MEKK3 PB1 HTS 3.0[inhibitor], MEKK2 WT-MEK5 4.0[inhibitor] | MEKK2wt confirm inactive | MEKK2mut-MEK5 inactive | MEKK3-MEK5 inh inactive
COC(=O)c1cc2ccsc2n1Cc1nc(-c2cccc(Cl)c2)oc1C	none
Cc1cc(C)c[n+](-c2[nH]c(=O)sc2/C=N/NC([S-])=Nc2ccccc2)c1	MEKK3 PB1 HTS 136 | MEKK2wt confirm inactive | MEKK2mut-MEK5 inactive | MEKK3-MEK5 inh inactive
CC(=O)c1c(C)[nH]c(C(=O)NC2=NCCS2)c1C	MEKK3 PB1 HTS 2.0[inhibitor], MEKK2 WT-MEK5 3.0[inhibitor] | MEKK2wt confirm 1.0[inhibitor] | MEKK2mut-MEK5 inactive | MEKK3-MEK5 inh 2.0
COc1cc2c(cc1NC(=S)NC(=O)c1c(OC)cccc1OC)oc1ccccc12	MEKK3 PB1 HTS 129 | MEKK2wt confirm inactive | MEKK2mut-MEK5 inactive | MEKK3-MEK5 inh inactive
O=C(Nc1ccc2c3c(cccc13)CC2)c1ccco1	none
COCCOC(=O)c1c(C)nc(SCC(=O)Nc2ccc(OC)cc2)c(C#N)c1-c1ccco1	none
C=CCC(C(=O)OC)(C(=O)OC)c1ccc([N+](=O)[O-])cc1[N+](=O)[O-]	none
O=C(/C=C/c1ccccc1Cl)N(Cc1ccc(Cl)cc1)C1CCS(=O)(=O)C1 (configuration not stated)	none
CC(C)(C)n1nc2c(c1NC(=O)c1ccc(Br)o1)CS(=O)C2 (configuration not stated)	none
CCn1c(O)c(N=NC(=O)CNc2cccc(C)c2)c2ccccc21	MEKK3 PB1 HTS 148.0 | MEKK2wt confirm inactive | MEKK2mut-MEK5 inactive | MEKK3-MEK5 inh inactive
Cc1nc2ccccc2nc1OCc1ccccc1	none
O=C(N/N=C/c1cn(Cc2cccc(F)c2)c2ccccc12)c1cc(O)cc(O)c1	MEKK3 PB1 HTS 79.0[inhibitor], MEKK2 WT-MEK5 65.0[inhibitor] | MEKK2wt confirm inactive | MEKK2mut-MEK5 inactive | MEKK3-MEK5 inh inactive
COc1ccc(/C=C2/Sc3ccc(C(=O)N4CCOCC4)cc3NC2=O)cc1OC	none
Cn1ccnc1SCc1nc2c(cnn2-c2ccccc2)c(=O)[nH]1	none
COc1ccc(OCC(=O)Nc2ccccc2OC(F)F)cc1	MEKK3 PB1 HTS 122.0 | MEKK2wt confirm inactive | MEKK2mut-MEK5 inactive | MEKK3-MEK5 inh inactive
O=S(=O)(c1ccc(F)cc1)c1nc(-c2ccco2)oc1Nc1ccc(F)cc1	MEKK3 PB1 HTS 137 | MEKK2wt confirm inactive | MEKK2mut-MEK5 inactive | MEKK3-MEK5 inh inactive
Cc1nc(Cl)c(C(=O)NC(=O)NCc2ccccc2)c(C)c1Cl	MEKK3 PB1 HTS 142 | MEKK2wt confirm inactive | MEKK2mut-MEK5 inactive | MEKK3-MEK5 inh inactive
Cc1ccc(-c2nn3c(C)nnc3c3ccccc23)cc1S(=O)(=O)NCc1ccco1	none
CC1(C)SC[C@H](C(=O)Nc2cccc(Cl)c2)N1C=O	none
Cc1ccccc1N(C(=O)Cc1c[nH]c2ccccc12)C(C(=O)NC1CCCCC1)c1ccco1 (configuration not stated)	none
Cn1c(N)c(C(=O)CSc2nnc(-c3ccccc3F)n2N)c(=O)n(C)c1=O	MEKK3 PB1 HTS 47[inhibitor] | MEKK2wt confirm inactive | MEKK2mut-MEK5 inactive | MEKK3-MEK5 inh inactive
Oc1c(CN2CCCC(C(F)(F)F)C2)cc(Cl)c2ccccc12 (configuration not stated)	none
CCOc1ccc(-n2c(Cc3cc(=O)[nH]c(=O)[nH]3)nnc2SCC(=O)NC2CCCC2)cc1	none
CC(=O)Nc1cccc2c1C(=O)N(c1cccc(C)c1)C2=O	MEKK3 PB1 HTS 73[inhibitor] | MEKK2wt confirm inactive | MEKK2mut-MEK5 inactive | MEKK3-MEK5 inh 53
Cc1ccccc1Cn1c(=O)n(Cc2ccco2)c(=O)c2ccccc21	none
COc1ccc2c(-c3ccccc3)cc(SCC(N)=O)nc2c1	MEKK2 WT-MEK5 9.0[inhibitor], MEKK2 mut-MEK5 115.0 | MEKK2wt confirm inactive | MEKK2mut-MEK5 inactive | MEKK3-MEK5 inh inactive
c1ccc(N2CCN(c3nc(NCc4ccco4)c4ccccc4n3)CC2)cc1	MEKK2 WT-MEK5 145.0 | MEKK2wt confirm inactive | MEKK2mut-MEK5 inactive | MEKK3-MEK5 inh inactive
COCCNC(=O)CN1C(=O)CSc2cc(S(=O)(=O)N3CCCCCC3)ccc21	none
Cc1cc(C)n(-c2ccc(C(=O)NC(C)C)cc2)n1	MEKK3 PB1 HTS -1.0[inhibitor], MEKK2 WT-MEK5 -5.0[inhibitor] | MEKK2wt confirm inactive | MEKK2mut-MEK5 inactive | MEKK3-MEK5 inh inactive
C/C(=N\NC(=O)c1nnn(-c2nonc2N)c1-c1cccs1)c1ccncc1	none
O=C(Nc1ccc(S(=O)(=O)NCc2ccccc2)cc1)c1ccccc1[N+](=O)[O-]	MEKK3 PB1 HTS 158.0 | MEKK2wt confirm inactive | MEKK2mut-MEK5 inactive | MEKK3-MEK5 inh inactive
O=S(=O)(Nc1nc2ccccc2nc1Nc1ccc(N2CCOCC2)cc1)c1cc(Cl)ccc1Cl	MEKK3 PB1 HTS 150 | MEKK2wt confirm inactive | MEKK2mut-MEK5 inactive | MEKK3-MEK5 inh inactive
CCc1nc(NCc2ccc3c(c2)OCO3)c2oc3ccccc3c2n1	none

Assay outcomes: PubChem, several laboratories
